# From ChEMBL document CHEMBL4715925, “Sulfamoylbenzamide-based Capsid Assembly Modulators for Selective Inhibition of Hepatitis B Viral Replication” (ACS Med Chem Lett, 2021)
# Tests used:
# [1] = Cytotoxicity against human HepG2 2.2.15 cells assessed as reduction in cell viability incubated for 5 days by MTT assay; format: cell-based; conditions: time 5 day
# In short: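 HepG2.2.15 cells were incubated with compound, then cell viability was measured. Mean ± SD of three independent experiments.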
# Hepatitis B virus = assay: Antiviral activity against Hepatitis B genotype D virus infected in HepG2 2.2.15 cells assessed as inhibition of viral DNA incubated for 5 days by qPCR analysis; format: functional, cell-based; conditions: HepG2 2.2.15, 120 h
# In short: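 HepG2.2.15 cells were incubated with compound for 5 days. HBV DNA was then purified from the culture supernatant and quantified by real-time PCR.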
# [2] = Selectivity index, ratio of CC50 for human […] cells to EC50 for Hepatitis B virus; format: toxicity; conditions: read-out: Ratio CC50/EC50
# [3] = AUClast in Sprague-Dawley rat at 5 mg/kg, iv by LC-MS/MS analysis; format: ADME, organism-based; set-up: route intravenous, time 0 - last, dose 5 mg/kg; conditions: in vivo
# In short: (§1)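 Male SD rats, 5 mg/kg given i.v. or p.o.; plasma concentration–time courses followed. Parameters: Tmax, Cmax, terminal T1/2, AUClast, AUC to infinity, total plasma clearance, Vss, oral bioavailability (Ft). Values are mean ± SD of at least three independent experiments.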
# [4] = Oral bioavailability in Sprague-Dawley rat at 5 mg/kg by LC-MS/MS analysis; format: ADME, organism-based; conditions: in vivo; in short: as §1
# [5] = Half life in Sprague-Dawley rat at 5 mg/kg, iv by LC-MS/MS analysis; format: ADME, organism-based; conditions: in vivo; in short: as §1
# [6] = AUClast in Sprague-Dawley rat at 5 mg/kg, po by LC-MS/MS analysis; format: ADME, organism-based; set-up: time 0 - last, route oral, dose 5 mg/kg; conditions: in vivo; in short: as §1
# [7] = Stability in rat plasma assessed as compound remaining at 5 uM incubated for 4 hrs by LC-MS/MS analysis; format: ADME, cell-free; conditions: read-out: Stabilty
# In short: (§2)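 Incubated in rat or human plasma at 37 °C for 4 h; result is % compound remaining. n = 3, mean ± SD.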
# [8] = Clearance in Sprague-Dawley rat at 5 mg/kg, iv by LC-MS/MS analysis; format: ADME, organism-based; conditions: in vivo; in short: as §1
# [9] = Metabolic stability in rat liver microsomes assessed as half life at 1 uM incubated for 30 mins by LC-MS/MS analysis; format: ADME, Microsome
# In short: (§3)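 Phase-I stability in rat or human liver microsomes, given as % remaining after 30 min, with half-life also derived. n = 3, mean ± SD.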
# [10] = Metabolic stability in rat liver microsomes assessed as compound remaining at 1 uM incubated for 30 mins by LC-MS/MS analysis; format: ADME, Microsome; conditions: read-out: Stabilty; in short: as §3
# [11] = Metabolic stability in human liver microsomes assessed as compound remaining at 1 uM incubated for 30 mins by LC-MS/MS analysis; format: ADME, Microsome; conditions: read-out: Stabilty; in short: as §3
# [12] = AUC (0 to infinity) in Sprague-Dawley rat at 5 mg/kg, iv by LC-MS/MS analysis; format: ADME, organism-based; set-up: time infinity, route intravenous, dose 5 mg/kg; conditions: in vivo; in short: as §1
# [13] = biological target: Voltage-gated inwardly rectifying potassium channel KCNH2 (Homo sapiens, UniProt Q12809); assay: Inhibition of human ERG by fluorescence polarization assay
# [14] = Protein binding in rat plasma at 5 uM incubated for 4 hrs by LC-MS/MS analysis; format: ADME, cell-free; conditions: read-out: PPB (converted)
# Cytochrome P450 3A4 = Cytochrome P450 3A4 (Homo sapiens, UniProt P08684); assay: Inhibition of human liver microsome CYP3A4 using […] as substrate incubated for 20 mins by LC-MS/MS with HPLC analysis; format: ADME, microsomes
# In short: (§4)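 Cocktail-substrate assay in human liver microsomes; IC50 reported for CYP1A2, 2C9, 2C19, 2D6 and 3A4. n = 3, mean ± SD.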
# [15] = Protein binding in human plasma at 5 uM incubated for 4 hrs by LC-MS/MS analysis; format: ADME, cell-free; conditions: read-out: PPB (converted)
# [16] = Tmax in Sprague-Dawley rat at 5 mg/kg, po by LC-MS/MS analysis; format: ADME, organism-based; conditions: in vivo; in short: as §1
# Cytochrome P450 2C9 = Cytochrome P450 2C9 (Homo sapiens, UniProt P11712); assay: Inhibition of human liver microsome CYP2C9 using tolbutamide as substrate incubated for 20 mins by LC-MS/MS with HPLC analysis; format: ADME, microsomes; in short: as §4
# Cytochrome P450 2D6 = Cytochrome P450 2D6 (Homo sapiens, UniProt P10635); assay: Inhibition of human liver microsome CYP2D6 using dextromethorphan as substrate incubated for 20 mins by LC-MS/MS with HPLC analysis; format: ADME, microsomes; in short: as §4
# [17] = Half life in Sprague-Dawley rat at 5 mg/kg, po by LC-MS/MS analysis; format: ADME, organism-based; conditions: in vivo; in short: as §1
# [18] = Metabolic stability in human liver microsomes assessed as half life at 1 uM incubated for 30 mins by LC-MS/MS analysis; format: ADME, Microsome; in short: as §3
# Cytochrome P450 1A2 = biological target: T1, Cytochrome P450 1A2 (Homo sapiens, UniProt P05177); assay: Inhibition of human liver microsome CYP1A2 using phenacetin as substrate incubated for 20 mins by LC-MS/MS with HPLC analysis; format: ADME, microsomes; in short: as §4
# T1 sequence (P05177 whole entry): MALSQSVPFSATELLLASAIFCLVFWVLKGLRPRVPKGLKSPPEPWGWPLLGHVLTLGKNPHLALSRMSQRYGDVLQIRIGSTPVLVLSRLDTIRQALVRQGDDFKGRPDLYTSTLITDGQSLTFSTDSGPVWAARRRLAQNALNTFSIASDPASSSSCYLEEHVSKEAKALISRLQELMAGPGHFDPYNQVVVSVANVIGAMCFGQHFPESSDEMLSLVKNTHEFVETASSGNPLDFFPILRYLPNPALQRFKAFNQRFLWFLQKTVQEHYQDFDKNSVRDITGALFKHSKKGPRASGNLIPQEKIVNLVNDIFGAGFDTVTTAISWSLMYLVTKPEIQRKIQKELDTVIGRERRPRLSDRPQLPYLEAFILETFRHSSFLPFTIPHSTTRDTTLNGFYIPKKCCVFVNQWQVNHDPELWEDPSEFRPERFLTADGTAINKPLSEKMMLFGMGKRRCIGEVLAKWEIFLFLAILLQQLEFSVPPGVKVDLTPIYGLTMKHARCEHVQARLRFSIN
# [19] = AUC (0 to infinity) in Sprague-Dawley rat at 5 mg/kg, po by LC-MS/MS analysis; format: ADME, organism-based; set-up: time infinity, route oral, dose 5 mg/kg; conditions: in vivo; in short: as §1
# [20] = Cmax in Sprague-Dawley rat at 5 mg/kg, po by LC-MS/MS analysis; format: ADME, organism-based; set-up: route oral, dose 5 mg/kg; conditions: in vivo; in short: as §1
# [21] = Stability in human plasma assessed as compound remaining at 5 uM incubated for 4 hrs by LC-MS/MS analysis; format: ADME, cell-free; conditions: read-out: Stabilty; in short: as §2
# [22] = Volume of distribution at steady state in Sprague-Dawley rat at 5 mg/kg, iv by LC-MS/MS analysis; format: ADME, organism-based; conditions: in vivo, read-out: Vdss; in short: as §1
# Cytochrome P450 2C19 = Cytochrome P450 2C19 (Homo sapiens, UniProt P33261); assay: Inhibition of human liver microsome CYP2C19 using S-mephenytoin as substrate incubated for 20 mins by LC-MS/MS with HPLC analysis; format: ADME, microsomes; in short: as §4
# Cytochrome P450 2C19, sequence (P33261 whole entry): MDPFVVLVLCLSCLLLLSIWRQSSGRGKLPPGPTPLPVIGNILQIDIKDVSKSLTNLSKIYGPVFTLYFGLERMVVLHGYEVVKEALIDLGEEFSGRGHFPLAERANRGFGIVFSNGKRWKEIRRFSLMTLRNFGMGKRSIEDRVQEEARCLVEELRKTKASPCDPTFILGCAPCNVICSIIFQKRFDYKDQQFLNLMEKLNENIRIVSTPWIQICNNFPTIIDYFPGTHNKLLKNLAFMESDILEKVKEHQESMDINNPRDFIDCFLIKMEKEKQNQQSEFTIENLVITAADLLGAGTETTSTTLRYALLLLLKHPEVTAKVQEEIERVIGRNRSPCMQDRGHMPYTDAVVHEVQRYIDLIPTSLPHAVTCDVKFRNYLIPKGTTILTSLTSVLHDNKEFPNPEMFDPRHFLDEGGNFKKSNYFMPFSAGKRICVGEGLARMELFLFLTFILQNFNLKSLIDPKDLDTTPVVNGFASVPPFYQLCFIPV
# Voltage-gated inwardly rectifying potassium channel KCNH2, sequence (Q12809 whole entry): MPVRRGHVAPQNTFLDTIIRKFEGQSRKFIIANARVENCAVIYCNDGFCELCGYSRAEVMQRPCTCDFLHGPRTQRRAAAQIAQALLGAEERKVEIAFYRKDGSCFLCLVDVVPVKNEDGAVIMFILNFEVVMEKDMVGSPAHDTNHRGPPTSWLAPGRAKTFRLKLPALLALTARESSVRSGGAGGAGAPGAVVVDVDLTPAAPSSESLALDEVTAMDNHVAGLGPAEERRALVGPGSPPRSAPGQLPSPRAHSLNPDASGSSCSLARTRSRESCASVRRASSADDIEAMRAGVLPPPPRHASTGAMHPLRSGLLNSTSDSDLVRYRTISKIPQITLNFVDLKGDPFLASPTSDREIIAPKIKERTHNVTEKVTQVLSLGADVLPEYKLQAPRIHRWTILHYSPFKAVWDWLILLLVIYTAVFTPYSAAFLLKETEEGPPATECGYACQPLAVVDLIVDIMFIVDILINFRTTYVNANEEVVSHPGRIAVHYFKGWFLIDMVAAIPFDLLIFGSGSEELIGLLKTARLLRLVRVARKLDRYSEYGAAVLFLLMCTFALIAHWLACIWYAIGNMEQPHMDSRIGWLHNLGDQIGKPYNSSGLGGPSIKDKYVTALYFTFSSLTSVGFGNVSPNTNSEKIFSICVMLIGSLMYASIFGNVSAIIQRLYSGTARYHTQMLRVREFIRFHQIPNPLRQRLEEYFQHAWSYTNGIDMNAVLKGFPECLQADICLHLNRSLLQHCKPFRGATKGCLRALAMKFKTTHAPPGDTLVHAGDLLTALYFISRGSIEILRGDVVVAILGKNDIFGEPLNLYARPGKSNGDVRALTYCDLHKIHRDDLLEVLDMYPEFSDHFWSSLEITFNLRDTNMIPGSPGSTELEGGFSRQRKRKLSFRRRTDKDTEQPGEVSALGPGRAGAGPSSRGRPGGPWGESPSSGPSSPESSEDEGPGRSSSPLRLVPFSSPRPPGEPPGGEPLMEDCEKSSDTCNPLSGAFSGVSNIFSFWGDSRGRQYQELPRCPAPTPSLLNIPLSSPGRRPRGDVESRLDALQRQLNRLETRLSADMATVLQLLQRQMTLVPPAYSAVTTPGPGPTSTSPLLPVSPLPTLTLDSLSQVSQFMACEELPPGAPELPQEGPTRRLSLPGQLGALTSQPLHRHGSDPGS
# Cytochrome P450 2C9, sequence (P11712 whole entry): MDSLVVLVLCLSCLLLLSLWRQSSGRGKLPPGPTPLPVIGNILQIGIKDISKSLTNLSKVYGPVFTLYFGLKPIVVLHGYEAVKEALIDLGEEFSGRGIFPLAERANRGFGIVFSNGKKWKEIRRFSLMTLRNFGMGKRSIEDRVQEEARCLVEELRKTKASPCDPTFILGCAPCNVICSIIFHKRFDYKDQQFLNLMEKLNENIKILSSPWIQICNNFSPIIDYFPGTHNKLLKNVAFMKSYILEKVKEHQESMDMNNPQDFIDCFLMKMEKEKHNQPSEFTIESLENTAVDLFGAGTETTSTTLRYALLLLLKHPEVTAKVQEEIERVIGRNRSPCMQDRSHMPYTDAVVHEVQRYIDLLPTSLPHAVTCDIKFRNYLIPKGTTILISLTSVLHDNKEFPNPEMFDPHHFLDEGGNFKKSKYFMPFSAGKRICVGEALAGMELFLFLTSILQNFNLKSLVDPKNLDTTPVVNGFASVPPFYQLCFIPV
# Cytochrome P450 2D6, sequence (P10635 whole entry): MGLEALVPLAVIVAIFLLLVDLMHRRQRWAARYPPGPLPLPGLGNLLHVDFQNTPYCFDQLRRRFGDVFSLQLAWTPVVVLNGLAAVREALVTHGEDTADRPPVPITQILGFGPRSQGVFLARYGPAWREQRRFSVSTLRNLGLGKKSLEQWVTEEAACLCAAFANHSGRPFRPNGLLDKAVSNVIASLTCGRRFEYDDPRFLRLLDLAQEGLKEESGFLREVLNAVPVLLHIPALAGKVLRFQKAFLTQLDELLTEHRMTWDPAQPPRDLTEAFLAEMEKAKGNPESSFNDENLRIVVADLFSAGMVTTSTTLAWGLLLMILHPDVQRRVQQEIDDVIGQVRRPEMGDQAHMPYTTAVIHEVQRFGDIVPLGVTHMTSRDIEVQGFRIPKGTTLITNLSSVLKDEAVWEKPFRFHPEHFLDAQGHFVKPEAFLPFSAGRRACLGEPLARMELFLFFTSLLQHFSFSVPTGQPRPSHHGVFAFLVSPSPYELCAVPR
# Cytochrome P450 3A4, sequence (P08684 whole entry): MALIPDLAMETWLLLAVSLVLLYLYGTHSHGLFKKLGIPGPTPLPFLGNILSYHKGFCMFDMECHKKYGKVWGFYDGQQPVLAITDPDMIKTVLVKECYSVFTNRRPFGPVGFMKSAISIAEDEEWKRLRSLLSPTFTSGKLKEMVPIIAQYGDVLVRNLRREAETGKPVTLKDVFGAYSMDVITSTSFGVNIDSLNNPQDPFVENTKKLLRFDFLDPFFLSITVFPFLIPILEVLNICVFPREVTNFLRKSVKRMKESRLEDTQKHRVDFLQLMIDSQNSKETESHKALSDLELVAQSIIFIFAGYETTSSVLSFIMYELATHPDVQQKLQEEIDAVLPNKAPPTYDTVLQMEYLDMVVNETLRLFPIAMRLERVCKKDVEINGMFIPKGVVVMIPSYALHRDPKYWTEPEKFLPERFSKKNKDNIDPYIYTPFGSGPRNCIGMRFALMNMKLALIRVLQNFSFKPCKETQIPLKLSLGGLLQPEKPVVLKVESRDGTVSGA
smiles,measurement,setting,value
Nc1cc(F)c(S(=O)(=O)N2CCC(O)CC2)cc1C(=O)Nc1ccc(Cl)c(C(F)F)c1,CC50 at 120 h,[1],30.1 µM
same,EC50,Hepatitis B virus,> 3.3 µM
O=C(Nc1cc(F)c(F)c(F)c1)c1ccc(F)c(S(=O)(=O)N2CCC(O)CC2)c1,selectivity ratio,[2],8.3
same,CC50 at 120 h,[1],8.6 µM
same,EC50,Hepatitis B virus,1.04 µM
Nc1cc(F)c(S(=O)(=O)N2CCC(O)CC2)cc1C(=O)Nc1ccc(F)c(C(F)F)c1,selectivity ratio,[2],164
same,AUC(0-t),[3],2310 ng·h/mL
same,bioavailability,[4],49.9%
same,half-life,[5],2.55 h
same,AUC(0-t),[6],1150 ng·h/mL
same,"remaining at 4 h, 5 µM",[7],99.6%
same,CC50 at 120 h,[1],47.5 µM
same,clearance,[8],36 mL/min/kg
same,half-life at 1 µM,[9],0.488 h
same,"remaining at 0.5 h, 1 µM",[10],54.1%
same,"remaining at 0.5 h, 1 µM",[11],40.5%
same,AUC(0-inf),[12],2330 ng·h/mL
same,IC50,[13],> 10 µM
same,"fraction unbound at 4 h, 5 µM",[14],0.108
same,IC50,Cytochrome P450 3A4,20.8 µM
same,"fraction unbound at 4 h, 5 µM",[15],0.029
same,Tmax,[16],1.33 h
same,IC50,Cytochrome P450 2C9,25.2 µM
same,IC50,Cytochrome P450 2D6,26.7 µM
same,half-life,[17],5.16 h
same,half-life at 1 µM,[18],0.51 h
same,IC50,Cytochrome P450 1A2,45.5 µM
same,AUC(0-inf),[19],1230 ng·h/mL
same,Cmax,[20],280 ng/mL
same,EC50,Hepatitis B virus,0.29 µM
same,"remaining at 4 h, 5 µM",[21],100%
same,Vd,[22],3.59 L/kg
same,IC50,Cytochrome P450 2C19,19 µM
Nc1cc(F)c(S(=O)(=O)N2CCC(O)CC2)cc1C(=O)Nc1ccc(C(F)(F)F)c(Cl)c1,CC50 at 120 h,[1],8.7 µM
same,EC50,Hepatitis B virus,> 3.3 µM
Nc1cc(F)c(S(=O)(=O)N2CCC(O)CC2)cc1C(=O)Nc1cccc(F)c1,selectivity ratio,[2],35.3
same,CC50 at 120 h,[1],29.3 µM
same,EC50,Hepatitis B virus,0.83 µM
Nc1cc(F)c(S(=O)(=O)N2CCC(O)CC2)cc1C(=O)Nc1ccc(Cl)c(F)c1,selectivity ratio,[2],9.3
same,CC50 at 120 h,[1],20.3 µM
same,EC50,Hepatitis B virus,2.18 µM
N#Cc1cc(NC(=O)c2cc(S(=O)(=O)N3CCC(O)CC3)c(F)cc2N)ccc1F,selectivity ratio,[2],> 833
same,CC50 at 120 h,[1],> 900 µM
same,EC50,Hepatitis B virus,1.08 µM
Nc1cc(F)c(S(=O)(=O)N2CCC(O)CC2)cc1C(=O)Nc1ccc(F)c(Cl)c1,selectivity ratio,[2],22.3
same,CC50 at 120 h,[1],18.5 µM
same,EC50,Hepatitis B virus,0.83 µM
